Assay outcomes as filed in PubChem BioAssay.
EWS-Fli inh = EWS/Fli transcriptional activity inhibition; A673 NR0B1-luciferase reporter, viability-normalised; inhibition, % at 12.6 µM; AID 651661; actives 0.67% (n = 350,000);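 active = mean inhibition of at least 50% after viability correction, with every replicate also passing that limit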;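 also: firefly luciferase signal divided by Alamar Blue viability fluorescence both relative to DMSO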
PGC1a acetyl inh = PGC1a acetylation modulation, inhibitor mode. U2OS PGC1a acetylation, AlphaScreen anti-acetyl-lysine; with virally co-expressed GCN5 acetyltransferase. inhibition, % at 15.6 µM. actives 0.17% (n = 350,000). AID 651687;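 active = every replicate shows inhibition of at least 40%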;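 also: 0% = neutral control wells and 100% = positive control wells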
HIV Env fusion = blocks HIV Env-driven cell-cell fusion; actives 1.1% (n = 360,000); inhibition, % at 12.3 µM; HeLa-JRFL Env/CEM21 cell fusion, luciferase;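 active = mean replicate inhibition score of at least 50 and every replicate individually at or above 50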;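 also: 0% = plate neutral controls and 100% = maraviroc near 300 nM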
CFTR F508del cor = CFTR F508del correction in bronchial cells. CFBE cells, YFP halide quenching; stimulated with forskolin plus potentiator P3; % fluorescence drop versus neutral controls. actives 0.36% (n = 350,000). activity (quench increase), % at 7.58 µM. AID 720511;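 active = mean added fluorescence quench of at least 8% versus neutral control, with both replicates also reaching 8%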;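 also: cells transiently co-express mutant CFTR-F508del with the halide-sensitive YFP; corrector assay measuring rescue of mutant channel to the surface after 24 h compound exposure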
FN deposition inh = fibronectin deposition inhibition. AH1F fibroblasts, Alexa488-fibronectin deposition fluorescence, overnight. inhibition, % at 12.6 µM. actives 0.086% (n = 350,000);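 active = mean inhibition across replicates of 30% or more, regardless of how many single replicates reach that level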;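 also: positive control wells lacked labelled fibronectin entirely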
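Assay system: AH1F fibroblasts assembling fluorescent fibronectin matrix; Amount: 10000 AH1F cells per well; Buffer or medium: DMEM, 2% serum; Probe or stimulus: Alexa488-fibronectin, 24 nM final in well; Doses: single compound dose, delivered by pin transfer; Incubation: 1 h adhesion, overnight exposure; Measured by: fluorescence 485/525 nm; Read-out: fibronectin deposition inhibition.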
PAX8 reporter = PAX8 transcriptional activity inhibition; inhibition, % at 12.6 µM; RMG-I TPO-luciferase reporter, SteadyGlo, 24 h; actives 1.2% (n = 360,000);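 active = mean replicate inhibition at least 60% with every replicate also reaching 60%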;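 also: luciferase light reporting Pax8 driven TPO promoter activity; plate controls were median of neutral control wells for no effect and mitoxantrone controls for full effect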
The depositor's hits bear a star; i = inactive; x = not tested or not shown; ! = not active in a repeat; [ ] = dose if it differs, or a comment. In the library only some 2.3% were active in any assay of this set; here they are far more common.

SMILES	EWS-Fli inh	PGC1a acetyl inh	HIV Env fusion	CFTR F508del cor	FN deposition inh	PAX8 reporter
CC[C@@H]1CCC[C@@H](O)[C@@H](C)C(=O)O[C@H](C)[C@@H](C)C/C=C(C)/C(OC)=C\C(=O)N(C)C([C@@H](C)CC)C(=O)N(C)[C@@H](C(C)C)C(=O)N(C)[C@@H](COC)C(=O)N2CCC[C@H]2C(=O)N(C)[C@@H](C(C)C)C(=O)N2CCC[C@H]2C(=O)O1 (stereo partly specified)	20	32	20	-5	3	88*
C[C@H]1CN([C@@H](C)CO)S(=O)(=O)c2ccc(Br)cc2O[C@H]1CN(C)Cc1ccccc1	-2	-24	61*![16.7 µM]	-2	-6	36
CCOc1ccccc1NC(=O)CN(c1ccc(OC)cc1)S(=O)(=O)c1c(C)noc1C	x	x	6	x	-5	24
COC(=O)c1cn(C(=O)c2ccc(C)cc2C)c2ccccc12	23	-31	-177	11*	3	40
CC(C)NC(=O)Nc1ccc2c(c1)C(=O)N([C@@H](C)CO)C[C@@H](C)[C@@H](CN(C)S(=O)(=O)c1ccccc1)OCCCC[C@@H](C)O2	10	-8	-26[16.7 µM]	1	-6	6
C[C@H]1CN([C@@H](C)CO)C(=O)c2cc(NC(=O)Nc3ccccc3)ccc2O[C@@H]1CN(C)Cc1ccc(Oc2ccccc2)cc1	2	-6	3[16.7 µM]	-1	x	1
O=C1CN(C(=O)COc2ccc(Cl)c(Cl)c2)c2ccccc2N1	4	x	-13	2	0	-56
NC(=O)c1cc(Cl)ccc1OCC(=O)NC1CC1	-1	2	-25	9.0*	-9	x
C[C@@H]1CN([C@@H](C)CO)C(=O)c2cccc(NC(=O)NC3CCCCC3)c2O[C@@H]1CN(C)Cc1ccc(Cl)c(Cl)c1	3	21	-18[16.7 µM]	9.3*	x	x
CCOc1ccc(-c2nc(CSCC(=O)N3CCN(c4cccc(OC)c4)CC3)c(C)o2)cc1	88*	-4	x	-7	-4	38
Cc1ccc(-c2ccc3c(c2)O[C@H](CN(C)Cc2cccnc2)[C@@H](C)CN([C@H](C)CO)S3(=O)=O)cc1	63*	-10	79*[16.7 µM]	1	15	x
Clc1ccccc1/C=C/c1nc(-c2ccccn2)no1	67*	6	20	-1	15	45
COCC(=O)N1CC2(C1)CN(Cc1cc(F)ccc1F)[C@H](CO)c1c2c2ccc(OC)cc2n1C	-6	7	x	-2	x	x
N#C[C@H]1[C@@H](c2ccccc2-c2cccc(F)c2)[C@@H](CO)N1C(=O)C1CCCCC1	-8	7	x	2	4	-31
COCC(=O)N(C)C[C@H]1Oc2cc(C#CC(C)C)ccc2S(=O)(=O)N([C@@H](C)CO)C[C@H]1C	-7	0	-18[16.7 µM]	-3	-7	-2
COc1ccccc1NC(=O)Nc1cnccn1	-2	0	30	x	1	17
C[C@@H]1CNC(=O)c2c(C(=O)N(C)Cc3ccccc3)ncn21	-8	x	137*	1	-6	8
CC(Oc1cccc(Cl)c1)C(=O)NNC(=O)c1cccnc1 (stereo unspecified)	-2	2	-2	1	31*	1
COc1ccc(CCNc2ccncn2)cc1OC	x	x	-40	x	1	x
CCC(C(=O)OCC(=O)C1(O)CCC2C3CCC4=CC(=O)CCC4(C)C3C(O)CC21C)C(C)C (stereo unspecified)	-1	-12	-10	8.2*	-12	3
COc1cccc(-c2ccc3c(c2)[C@@H]2[C@@H](CCN2C(=O)NC2CCCC2)[C@@H](CO)N3C)c1	-15	-12	x	0	2	18
CC(C)C(NS(=O)(=O)c1ccc2c(c1)C(C)(C)C(=O)N2C)C(=O)NCc1ccccc1Cl (stereo unspecified)	7	-4	62*	2	-5	3
C[C@@H]1CN([C@@H](C)CO)C(=O)c2cc(NC(=O)Nc3ccccc3)ccc2O[C@@H](C)CCCCO[C@H]1CN(C)Cc1ccncc1	x	-12	3[16.7 µM]	-2	2	-5
CCc1ccc(/C=C2\SC(=S)N(CCCC(=O)Nc3ccccc3C(=O)O)C2=O)cc1	x	x	-60	0	0	-14
O=C(CCl)Nc1cc(SCC(O)CO)cc([N+](=O)[O-])c1 (stereo unspecified)	47	53*	-64	0	-12	108*
CC(C)Nc1nc(Nc2ccc(Cl)cc2F)c2sccc2n1	18	x	10	8.6*	9	11
